Data as given in ChEMBL document CHEMBL4689842, “EUbOPEN Chemogenomics Library wave 1” (2021).

Test system: HEK-293T
Test: Multiplex assay against HEK293T;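 as to Population Tubulin-Different-Phenotype (%): share of the cells with healthy nuclei that show this phenotype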
Format: toxicity, cell-based
Settings: human
Method in brief: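 At seeding, live cells were stained with Hoechst33342, BioTracker Green Microtubule Cytoskeleton Dye, MitoTracker Red and Annexin V Alexa Fluor 680. After compound addition they were imaged on a CQ1 microscope at 37°C and 5% CO2, and CellPathfinder machine-learning gating sorted them into Hoechst high-intensity objects or normal cells, with normal cells further split into healthy, pyknosed or fragmented nuclei and pyknosed cells into mitotic or apoptotic. Tubulin, mitochondrial-mass and membrane-permeability phenotypes are given as per cents of cells with healthy nuclei.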

[1] = 12 h, 1 µM, compound concentration 1 uM, replicate 1
[2] = 12 h, 1 µM, compound concentration 1 uM, replicate 2
[3] = 12 h, 10 µM, compound concentration 10 uM, replicate 1
[4] = 12 h, 10 µM, compound concentration 10 uM, replicate 2
[5] = 24 h, 1 µM, compound concentration 1 uM, replicate 1
[6] = 24 h, 1 µM, compound concentration 1 uM, replicate 2
[7] = 24 h, 10 µM, compound concentration 10 uM, replicate 1
[8] = 24 h, 10 µM, compound concentration 10 uM, replicate 2
[9] = 48 h, 1 µM, compound concentration 1 uM, replicate 1
[10] = 48 h, 1 µM, compound concentration 1 uM, replicate 2
[11] = 48 h, 10 µM, compound concentration 10 uM, replicate 1
[12] = 48 h, 10 µM, compound concentration 10 uM, replicate 2

CN1CCN(c2ccc(OC(F)(F)F)c(Nc3ncc4c(n3)-c3c(c(C(N)=O)nn3CCO)CC4)c2)CC1 [ONVANSERTIB]
Population Apoptotic (%) [1]: 68% | Population Fragmented Nuclei (%) [1]: 13% | Population Healthy Nuclei (%) [1]: 36% | Population Hoechst High Intensity Objects (%) [1]: 16% | Population Membrane Permeable-Phenotype (%) [1]: 6% | Population Mitochondria Different-Phenotype (%) [1]: 83% | Population Mitotic Cells (%) [1]: 31% | Population Normal (%) [1]: 83% | Population Pyknosed Nuclei (%) [1]: 50% | Population Tubulin-Different-Phenotype (%) [1]: 39% | Total Cell Count [1]: 216 | Population Apoptotic (%) [2]: 21% | Population Fragmented Nuclei (%) [2]: 11% | Population Healthy Nuclei (%) [2]: 23% | Population Hoechst High Intensity Objects (%) [2]: 5% | Population Membrane Permeable-Phenotype (%) [2]: 0% | Population Mitochondria Different-Phenotype (%) [2]: 32% | Population Mitotic Cells (%) [2]: 78% | Population Normal (%) [2]: 94% | Population Pyknosed Nuclei (%) [2]: 65% | Population Tubulin-Different-Phenotype (%) [2]: 24% | Total Cell Count [2]: 113 | Population Apoptotic (%) [3]: 67% | Population Fragmented Nuclei (%) [3]: 8% | Population Healthy Nuclei (%) [3]: 41% | Population Hoechst High Intensity Objects (%) [3]: 12% | Population Mitochondria Different-Phenotype (%) [3]: 98% | Population Mitotic Cells (%) [3]: 32% | Population Normal (%) [3]: 87% | Population Pyknosed Nuclei (%) [3]: 49% | Population Tubulin-Different-Phenotype (%) [3]: 96% | Total Cell Count [3]: 269 | Population Apoptotic (%) [4]: 31% | Population Fragmented Nuclei (%) [4]: 5% | Population Healthy Nuclei (%) [4]: 30% | Population Hoechst High Intensity Objects (%) [4]: 2% | Population Membrane Permeable-Phenotype (%) [4]: 1% | Population Mitochondria Different-Phenotype (%) [4]: 82% | Population Mitotic Cells (%) [4]: 68% | Population Normal (%) [4]: 97% | Population Pyknosed Nuclei (%) [4]: 64% | Population Tubulin-Different-Phenotype (%) [4]: 81% | Total Cell Count [4]: 234 | Population Apoptotic (%) [5]: 60% | Population Fragmented Nuclei (%) [5]: 16% | Population Healthy Nuclei (%) [5]: 23% | Population Hoechst High Intensity Objects (%) [5]: 14% | Population Membrane Permeable-Phenotype (%) [5]: 9% | Population Mitochondria Different-Phenotype (%) [5]: 83% | Population Mitotic Cells (%) [5]: 39% | Population Normal (%) [5]: 85% | Population Pyknosed Nuclei (%) [5]: 60% | Population Tubulin-Different-Phenotype (%) [5]: 67% | Total Cell Count [5]: 211 | Population Apoptotic (%) [6]: 15% | Population Fragmented Nuclei (%) [6]: 11% | Population Healthy Nuclei (%) [6]: 26% | Population Hoechst High Intensity Objects (%) [6]: 9% | Population Membrane Permeable-Phenotype (%) [6]: 0% | Population Mitochondria Different-Phenotype (%) [6]: 68% | Population Mitotic Cells (%) [6]: 84% | Population Normal (%) [6]: 90% | Population Pyknosed Nuclei (%) [6]: 62% | Population Tubulin-Different-Phenotype (%) [6]: 62% | Total Cell Count [6]: 122 | Population Apoptotic (%) [7]: 55% | Population Fragmented Nuclei (%) [7]: 7% | Population Healthy Nuclei (%) [7]: 41% | Population Hoechst High Intensity Objects (%) [7]: 15% | Population Membrane Permeable-Phenotype (%) [7]: 2% | Population Mitochondria Different-Phenotype (%) [7]: 95% | Population Mitotic Cells (%) [7]: 44% | Population Normal (%) [7]: 84% | Population Pyknosed Nuclei (%) [7]: 50% | Population Tubulin-Different-Phenotype (%) [7]: 90% | Total Cell Count [7]: 303 | Population Apoptotic (%) [8]: 42% | Population Fragmented Nuclei (%) [8]: 5% | Population Healthy Nuclei (%) [8]: 39% | Population Hoechst High Intensity Objects (%) [8]: 4% | Population Membrane Permeable-Phenotype (%) [8]: 4% | Population Mitochondria Different-Phenotype (%) [8]: 83% | Population Mitotic Cells (%) [8]: 57% | Population Normal (%) [8]: 95% | Population Pyknosed Nuclei (%) [8]: 54% | Population Tubulin-Different-Phenotype (%) [8]: 83% | Total Cell Count [8]: 256 | Population Apoptotic (%) [9]: 57% | Population Fragmented Nuclei (%) [9]: 20% | Population Healthy Nuclei (%) [9]: 18% | Population Hoechst High Intensity Objects (%) [9]: 20% | Population Membrane Permeable-Phenotype (%) [9]: 0% | Population Mitochondria Different-Phenotype (%) [9]: 59% | Population Mitotic Cells (%) [9]: 42% | Population Normal (%) [9]: 79% | Population Pyknosed Nuclei (%) [9]: 60% | Population Tubulin-Different-Phenotype (%) [9]: 43% | Total Cell Count [9]: 213 | Population Apoptotic (%) [10]: 36% | Population Fragmented Nuclei (%) [10]: 12% | Population Healthy Nuclei (%) [10]: 45% | Population Hoechst High Intensity Objects (%) [10]: 8% | Population Membrane Permeable-Phenotype (%) [10]: 6% | Population Mitochondria Different-Phenotype (%) [10]: 30% | Population Mitotic Cells (%) [10]: 63% | Population Normal (%) [10]: 91% | Population Pyknosed Nuclei (%) [10]: 42% | Population Tubulin-Different-Phenotype (%) [10]: 59% | Total Cell Count [10]: 118 | Population Apoptotic (%) [11]: 64% | Population Fragmented Nuclei (%) [11]: 14% | Population Healthy Nuclei (%) [11]: 29% | Population Hoechst High Intensity Objects (%) [11]: 14% | Population Membrane Permeable-Phenotype (%) [11]: 2% | Population Mitochondria Different-Phenotype (%) [11]: 95% | Population Mitotic Cells (%) [11]: 35% | Population Normal (%) [11]: 85% | Population Pyknosed Nuclei (%) [11]: 55% | Population Tubulin-Different-Phenotype (%) [11]: 89% | Total Cell Count [11]: 267 | Population Apoptotic (%) [12]: 51% | Population Fragmented Nuclei (%) [12]: 6% | Population Healthy Nuclei (%) [12]: 42% | Population Hoechst High Intensity Objects (%) [12]: 6% | Population Mitochondria Different-Phenotype (%) [12]: 78% | Population Mitotic Cells (%) [12]: 48% | Population Normal (%) [12]: 93% | Population Pyknosed Nuclei (%) [12]: 51% | Population Tubulin-Different-Phenotype (%) [12]: 84% | Total Cell Count [12]: 246
